Measured values as given in PubChem BioAssay.
Active and inactive are the calls of the source.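 How the source made its calls, unless noted: active means viability at or below 10% of carrier control in both of two separate runs; inconclusive means viability at or below 10% in only one of the two runs; inactive means the rest.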

How the values were obtained:
[1] = reducers of endogenous Her2 protein level, primary screen, SKBR3 breast tumor cells, AlphaScreen, ATP viability (AID 461;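 active means Her2 level under about 52% in both replicate screens, with viability over 70% of control, limit read from the data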;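 on Her2 level: lower value means less Her2 protein in the cells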;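 on viability: percent of carrier control wells set as 100% viability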); conditions: 18-24 h, measured here: SKBR3 viability, ATP luminescence, at 10 µM
[2] = target: Receptor tyrosine-protein kinase erbB-2 (Homo sapiens) (UniProt P04626); assay: as above; conditions: 18-24 h, at 10 µM, stronger effect = lower value
[3] = SK-BR-3 cell growth inhibitors, pilot screen, 24 h, human (AID 572); conditions: SK-BR-3 viability, CellTiter-Glo luminescence, at 10 µM, stronger effect = lower value;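 further: compound exposure lasted between 18 and 24 h rather than exactly 24 h; 100% = carrier-treated control wells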
[4] = HUVEC growth inhibition – cell-based, human, primary screen (AID 575;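 active means viability at or below 30% in both replicate assays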;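 further: 100% = median of untreated cell wells with 0.1% DMSO on each plate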); conditions: HUVEC proliferation, CellTiter-Glo luminescence, 72 h; at 10 µM; stronger effect = lower value
In short: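 Assay system: primary human umbilical vein endothelial cells / Buffer or medium: endothelial basal medium with 2% FBS plus growth supplements / Compound dosing: one dose, 10 µM final, 0.1% DMSO / Timing: 72 h treatment at 37 °C / Signal: CTG luminescence / Benchmarks: 32 DMSO-only cell-control wells (high), 32 MePR drug-control wells (low) per plate / Plate: collagen-coated 384-well format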

[5] = growth inhibitors of H69AR lung tumor, primary screen, human, duplicate replicates (AID 580;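 active means viability at or under a set limit in both replicates, limit being median viability minus 3 SD, cut at about 48% in these data, passing the limit was not always enough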;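 further: 100% = mean luminescence of untreated wells and 0% = no signal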); conditions: H69AR lung tumor cells viability, ATP luminescence, 72 h; at 10 µM; stronger effect = lower value
[6] = reversal of MRP1-mediated doxorubicin resistance, pilot screen, H69AR cells, doxorubicin co-treatment (AID 601;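 active means viability loss from added drug above about 55%, and viability with drug at most 40%, in both replicates, limit read from the data, passing the limit was not always enough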); conditions: CellTiter-Glo, 72 h, at 10 µM; for differential viability (reversal): stronger effect = higher value
[7] = 384-well plate pilot, post-Golgi transport modulator project, inhibition of yeast transport mutant growth (AID 636; in the data active means inhibition above about 31%); conditions: absorbance 615 nm, about 18 h, stronger effect = higher value
[8] = growth suppression of yeast trafficking mutant, preliminary HTS, modulators of trafficking downstream of Golgi apparatus project, 1536-format plate, OD 615 nm (AID 637; in the data active means inhibition above about 30%); conditions: yeast transport mutant growth, absorbance 615 nm, 18 h; stronger effect = higher value
[9] = H69AR cells + 2 uM doxorubicin, measured here: viability with 2 uM doxorubicin, stronger effect = lower value
[10] = H69AR cells, compound alone cytotoxicity

Receptor tyrosine-protein kinase erbB-2 (Homo sapiens), sequence (P04626 whole entry, looked up): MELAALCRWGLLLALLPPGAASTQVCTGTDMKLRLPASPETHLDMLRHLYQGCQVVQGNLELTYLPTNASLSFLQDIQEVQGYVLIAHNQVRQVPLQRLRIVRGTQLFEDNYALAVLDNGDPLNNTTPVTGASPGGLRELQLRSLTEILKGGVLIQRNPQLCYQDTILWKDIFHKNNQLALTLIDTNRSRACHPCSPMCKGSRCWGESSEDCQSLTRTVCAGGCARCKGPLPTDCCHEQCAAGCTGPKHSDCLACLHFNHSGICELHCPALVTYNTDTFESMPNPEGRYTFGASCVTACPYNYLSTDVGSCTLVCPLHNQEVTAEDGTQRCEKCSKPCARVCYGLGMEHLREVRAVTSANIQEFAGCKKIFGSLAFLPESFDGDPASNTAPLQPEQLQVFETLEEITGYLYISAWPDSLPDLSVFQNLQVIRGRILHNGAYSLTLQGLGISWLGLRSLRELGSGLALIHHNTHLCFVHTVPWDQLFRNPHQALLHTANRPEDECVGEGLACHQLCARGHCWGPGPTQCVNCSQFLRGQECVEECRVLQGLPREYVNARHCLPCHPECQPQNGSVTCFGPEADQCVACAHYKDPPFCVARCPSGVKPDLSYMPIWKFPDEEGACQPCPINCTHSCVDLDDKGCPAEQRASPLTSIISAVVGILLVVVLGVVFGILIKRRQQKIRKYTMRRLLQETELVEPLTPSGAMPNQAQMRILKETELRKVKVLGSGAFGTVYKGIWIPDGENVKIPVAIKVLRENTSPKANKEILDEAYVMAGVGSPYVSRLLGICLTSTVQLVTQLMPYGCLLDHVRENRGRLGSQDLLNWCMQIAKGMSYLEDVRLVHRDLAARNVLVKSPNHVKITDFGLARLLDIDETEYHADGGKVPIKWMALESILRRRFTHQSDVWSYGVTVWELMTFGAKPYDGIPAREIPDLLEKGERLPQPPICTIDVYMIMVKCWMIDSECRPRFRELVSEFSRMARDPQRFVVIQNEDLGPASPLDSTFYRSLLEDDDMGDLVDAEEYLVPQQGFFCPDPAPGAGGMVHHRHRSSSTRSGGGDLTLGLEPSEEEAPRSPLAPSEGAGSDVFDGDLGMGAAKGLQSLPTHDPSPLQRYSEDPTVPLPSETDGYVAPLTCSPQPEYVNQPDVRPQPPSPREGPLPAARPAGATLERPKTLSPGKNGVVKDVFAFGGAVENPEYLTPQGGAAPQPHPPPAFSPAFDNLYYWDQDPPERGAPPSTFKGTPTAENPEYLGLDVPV

| Structure (SMILES) | viability [1] [%] | Her2 level [2] | viability [3] | viability [4] | viability [5] | differential viability (reversal) ([6]; H69AR cells + 2 uM doxorubicin) | viability [6, 9] [%] | viability [6, 10] [%] | inhibition [7] | inhibition [8] |
| --- | --- | --- | --- | --- | --- | --- | --- | --- | --- | --- |
| Cc1cccc(N2C(=O)CC(N3CCN(C(=O)c4ccccc4)CC3)C2=O)c1 (stereo not given) | 114 | 104% (inactive) | 114% (inactive) | 90.8% (inactive) | 96.3% (inactive) | 12.7% (inactive) | 83.6 | 96.3 | -5.32% (inactive) | 2.13% (inactive) |
| CCCn1c(O)c(CN2CCCC(C)C2)c(C)c(C#N)c1=O (stereo not given) | 102 | 87.5% (inactive) | 102% (inactive) | 86.8% (inactive) | 107% (inactive) | 15.3% (inactive) | 92.2 | 107 | -5.87% (inactive) | 5.32% (inactive) |
| Cc1ccc(S(=O)(=O)N2CCCC2C(=O)n2nc(C)cc2C)cc1 (stereo not given) | 114 | 90% (inactive) | 114% (inactive) | 90.1% (inactive) | 83.5% (inactive) | 2.58% (inactive) | 80.9 | 83.5 | -7.97% (inactive) | 3.67% (inactive) |
| Cc1sc2c(c1C)CN(C1CC(C)(C)NC(C)(C)C1)CN2C(=O)c1ccco1 | 86.5 | 80.5% (inactive) | 86.5% (inactive) | 75.7% (inactive) | 83.7% (inactive) | 0.235% (inactive) | 83.4 | 83.7 | -7.33% (inactive) | 1.8% (inactive) |
| COc1ccc(-c2cn3c(C)c(C(=O)Nc4cc(NC(C)=O)ccc4OC)sc3n2)cc1 | 92 | 79.5% (inactive) | 92% (inactive) | 71.5% (inactive) | 20.2% (active) | -42.9% (inactive) | 63.1 | 20.2 | -5.73% (inactive) | -2.13% (inactive) |
| CC(C)OC(=O)CSc1nc2cccnc2n1C1CCCCC1 | 124 | 93.5% (inactive) | 124% (inactive) | 112% (inactive) | 95.3% (inactive) | 5.92% (inactive) | 89.4 | 95.3 | -5.33% (inactive) | 3.44% (inactive) |
| NC(=O)NC(=O)CSc1cccc(C(F)(F)F)c1 | 138 | 94.5% (inactive) | 138% (inactive) | 90.1% (inactive) | 88.2% (inactive) | 1.01% (inactive) | 87.2 | 88.2 | -8.63% (inactive) | 2.22% (inactive) |
| Cc1nnc(SCc2nc3ccccc3s2)n1-c1ccccc1 | 88 | 83% (inactive) | 88% (inactive) | 75.4% (inactive) | 76% (inactive) | -5.34% (inactive) | 81.3 | 76 | -6% (inactive) | -0.48% (inactive) |
| COC(=O)c1ccccc1NC(=O)C1CC(=O)N(c2ccc(F)cc2)C1 (stereo not given) | 121 | 77% (inactive) | 121% (inactive) | 108% (inactive) | 96% (inactive) | 15.5% (inactive) | 80.6 | 96 | -6.4% (inactive) | 2.13% (inactive) |
| CCc1nc2sc3c(c2c(=O)o1)CCCC3 | 102 | 81% (inactive) | 102% (inactive) | 82.1% (inactive) | 96.3% (inactive) | -0.255% (inactive) | 96.6 | 96.3 | -7.5% (inactive) | -9.84% (inactive) |
| Cc1ccc(-c2nc(CS(=O)CC(=O)NCCN(CC(C)C)CC(C)C)c(C)o2)cc1 (stereo not given) | 81 | 84.5% (inactive) | 81% (inactive) | 86.4% (inactive) | 103% (inactive) | 19.8% (inactive) | 83.6 | 103 | -5.2% (inactive) | 0.97% (inactive) |
| CCc1nnc(NC(=O)c2ccc(S(=O)(=O)NC3CCCCC3)cc2)s1 | 86.5 | 69.5% (inactive) | 86.5% (inactive) | 74% (inactive) | 80.1% (inactive) | 43% (inactive) | 37.1 | 80.1 | -5.68% (inactive) | -8.33% (inactive) |
| CC(=O)c1cccc(-n2nnnc2SCC(=O)N2CCCC2)c1 | 93.5 | 88% (inactive) | 93.5% (inactive) | 83.1% (inactive) | 87.9% (inactive) | -2.82% (inactive) | 90.7 | 87.9 | -3.55% (inactive) | -7.5% (inactive) |
| CC(NC(=O)C1CCCN(S(=O)(=O)c2cccs2)C1)c1ccccc1 (stereo not given) | 95 | 80.5% (inactive) | 95% (inactive) | 104% (inactive) | 89.7% (inactive) | 1.41% (inactive) | 88.2 | 89.7 | 1.03% (inactive) | 1.17% (inactive) |
| CC(=O)c1cc(Cl)ccc1OC(=O)c1ccco1 | 106 | 92.5% (inactive) | 106% (inactive) | 95.3% (inactive) | 89.2% (inactive) | -3.25% (inactive) | 92.5 | 89.2 | -0.65% (inactive) | -4.43% (inactive) |
| O=C(NCc1ccco1)C1CCN(S(=O)(=O)N2CCC3(CC2)OCCO3)CC1 | 99.5 | 92% (inactive) | 99.5% (inactive) | 118% (inactive) | 100% (inactive) | 14.2% (inactive) | 85.8 | 100 | -6.89% (inactive) | -7.17% (inactive) |
